ChEMBL document CHEMBL1821604, “Anticancer activity and cDNA microarray studies of a (RS)-1,2,3,5-tetrahydro-4,1-benzoxazepine-3-yl]-6-chloro-9H-purine, and an acyclic (RS)-O,N-acetalic 6-chloro-7H-purine” (Eur J Med Chem, 2011)

Columns and labels:
Format in all cases: functional
HT-29 [1] = assay: Upregulation of CTSZ gene expression in human HT-29 cells at IC50 after 48 hrs by cDNA microarray technique relative to control
HT-29 [2] = assay: Down regulation of CDH4 gene expression in human HT-29 cells at IC50 after 48 hrs by cDNA microarray technique relative to control
Outline: (§1)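 8 × 10⁶ cells exposed 48 h to compound at its IC50 concentration; total RNA isolated with trizol/chloroform and RNeasy columns including on-column DNase step; RNA quantified by OD 260/280; DMSO-treated cultures as control.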

MCF7 [3] = assay: Upregulation of KIAA1277 gene expression in human MCF7 cells at IC50 after 48 hrs by cDNA microarray technique relative to control
HT-29 [4] = assay: Upregulation of COL1A1 gene expression in human HT-29 cells at IC50 after 48 hrs by cDNA microarray technique relative to control
MCF7 [5] = assay: Down regulation of AF086546 gene expression in human MCF7 cells at IC50 after 48 hrs by cDNA microarray technique relative to control; outline: as §1
HT-29 [6] = assay: Upregulation of LOC283385 gene expression in human HT-29 cells at IC50 after 48 hrs by cDNA microarray technique relative to control
HT-29 [7] = assay: Down regulation of PARK2 gene expression in human HT-29 cells at IC50 after 48 hrs by cDNA microarray technique relative to control
HT-29 [8] = assay: Down regulation of GBP1 gene expression in human HT-29 cells at IC50 after 48 hrs by cDNA microarray technique relative to control
Outline: (§2)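 Cells (8 × 10⁶) were cultured in DMEM with 10% heat-inactivated FBS at 37 °C under 5% CO₂. They were exposed for 48 h to compound at its IC₅₀, with DMSO-treated parallel cultures as controls (final DMSO ≤0.1% v/v). Total RNA was isolated by trizol/chloroform phase separation, RNeasy column cleanup and on-column DNase, then quantified by OD260/OD280. Expression was profiled by cDNA microarray relative to control.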

MCF7 [9] = assay: Down regulation of DKFZp667G2110 gene expression in human MCF7 cells at IC50 after 48 hrs by cDNA microarray technique relative to control; outline: as §1
MCF7 [10] = assay: Down regulation of EFHC2 gene expression in human MCF7 cells at IC50 after 48 hrs by cDNA microarray technique relative to control; outline: as §2
MCF7 [11] = assay: Upregulation of ZNF141 gene expression in human MCF7 cells at IC50 after 48 hrs by cDNA microarray technique relative to control
HT-29 [12] = assay: Down regulation of MOG gene expression in human HT-29 cells at IC50 after 48 hrs by cDNA microarray technique relative to control
HT-29 [13] = assay: Upregulation of NAV1 gene expression in human HT-29 cells at IC50 after 48 hrs by cDNA microarray technique relative to control
HT-29 [14] = assay: Down regulation of TMEM27 gene expression in human HT-29 cells at IC50 after 48 hrs by cDNA microarray technique relative to control
MCF7 [15] = assay: Down regulation of FLJ37562 gene expression in human MCF7 cells at IC50 after 48 hrs by cDNA microarray technique relative to control; outline: as §2
MCF7 [16] = assay: Down regulation of KIAA1533 gene expression in human MCF7 cells at IC50 after 48 hrs by cDNA microarray technique relative to control; outline: as §2
MCF7 [17] = assay: Upregulation of MGC32020 gene expression in human MCF7 cells at IC50 after 48 hrs by cDNA microarray technique relative to control
MCF7 [18] = assay: Down regulation of SLC16A7 gene expression in human MCF7 cells at IC50 after 48 hrs by cDNA microarray technique relative to control
MCF7 [19] = assay: Upregulation of WBSCR27 gene expression in human MCF7 cells at IC50 after 48 hrs by cDNA microarray technique relative to control
HT-29 [20] = assay: Down regulation of LIN28 gene expression in human HT-29 cells at IC50 after 48 hrs by cDNA microarray technique relative to control; outline: as §2
MCF7 [21] = assay: Down regulation of SNTG1 gene expression in human MCF7 cells at IC50 after 48 hrs by cDNA microarray technique relative to control
MCF7 [22] = assay: Down regulation of BDKRB1 gene expression in human MCF7 cells at IC50 after 48 hrs by cDNA microarray technique relative to control; outline: as §1
MCF7 [23] = assay: Upregulation of PPIL4 gene expression in human MCF7 cells at IC50 after 48 hrs by cDNA microarray technique relative to control
MCF7 [24] = assay: Upregulation of SCGB1D2 gene expression in human MCF7 cells at IC50 after 48 hrs by cDNA microarray technique relative to control
HT-29 [25] = assay: Down regulation of C20orf178 gene expression in human HT-29 cells at IC50 after 48 hrs by cDNA microarray technique relative to control; outline: as §1
HT-29 [26] = assay: Upregulation of EGLN3 gene expression in human HT-29 cells at IC50 after 48 hrs by cDNA microarray technique relative to control
HT-29 [27] = assay: Down regulation of DRD5 gene expression in human HT-29 cells at IC50 after 48 hrs by cDNA microarray technique relative to control; outline: as §2
MCF7 [28] = assay: Upregulation of GABARAPL1 gene expression in human MCF7 cells at IC50 after 48 hrs by cDNA microarray technique relative to control
HT-29 [29] = assay: Down regulation of SLC39A7 gene expression in human HT-29 cells at IC50 after 48 hrs by cDNA microarray technique relative to control
HT-29 [30] = assay: Down regulation of AQP3 gene expression in human HT-29 cells at IC50 after 48 hrs by cDNA microarray technique relative to control; outline: as §1
HT-29 [31] = assay: Down regulation of GBGT1 gene expression in human HT-29 cells at IC50 after 48 hrs by cDNA microarray technique relative to control; outline: as §2
HT-29 [32] = assay: Upregulation of TP53INP1 gene expression in human HT-29 cells at IC50 after 48 hrs by cDNA microarray technique relative to control
HT-29 [33] = assay: Down regulation of LOC203427 gene expression in human HT-29 cells at IC50 after 48 hrs by cDNA microarray technique relative to control
HT-29 [34] = assay: Upregulation of C1orf24 gene expression in human HT-29 cells at IC50 after 48 hrs by cDNA microarray technique relative to control
MCF7 [35] = assay: Upregulation of ATP12A gene expression in human MCF7 cells at IC50 after 48 hrs by cDNA microarray technique relative to control
HT-29 [36] = assay: Down regulation of VPS18 gene expression in human HT-29 cells at IC50 after 48 hrs by cDNA microarray technique relative to control
HT-29 [37] = assay: Upregulation of LAMP3 gene expression in human HT-29 cells at IC50 after 48 hrs by cDNA microarray technique relative to control
MCF7 [38] = assay: Upregulation of UNQ739 gene expression in human MCF7 cells at IC50 after 48 hrs by cDNA microarray technique relative to control

Compound: COC(CN(c1ccccc1CO)S(=O)(=O)c1ccccc1[N+](=O)[O-])n1cnc2ncnc(Cl)c21 (racemic)
- fold change (FC) (HT-29 [1]): 2.23
- fold change (FC) (HT-29 [2]): -2.22
- fold change (FC) (MCF7 [3]): 2.21
- fold change (FC) (HT-29 [4]): 4.97
- fold change (FC) (MCF7 [5]): -2.14
- fold change (FC) (HT-29 [6]): 4.37
- fold change (FC) (HT-29 [7]): -2.96
- fold change (FC) (HT-29 [8]): -2.47
- fold change (FC) (MCF7 [9]): -2.15
- fold change (FC) (MCF7 [10]): -2.27
- fold change (FC) (MCF7 [11]): 4.04
- fold change (FC) (HT-29 [12]): -2.65
- fold change (FC) (HT-29 [13]): 2.06
- fold change (FC) (HT-29 [14]): -2.99
- fold change (FC) (MCF7 [15]): -2.08
- fold change (FC) (MCF7 [16]): -2.09
- fold change (FC) (MCF7 [17]): 2.09
- fold change (FC) (MCF7 [18]): -2.27
- fold change (FC) (MCF7 [19]): 3.59
- fold change (FC) (HT-29 [20]): -2.02
- fold change (FC) (MCF7 [21]): -2.46
- fold change (FC) (MCF7 [22]): -2.48
- fold change (FC) (MCF7 [23]): 2.4

Compound: O=C(OCC1c2ccccc2-c2ccccc21)N1CC(n2cnc3c(Cl)ncnc32)OCc2ccccc21 (racemic)
- fold change (FC) (MCF7 [24]): 6.02
- fold change (FC) (HT-29 [25]): -2.21
- fold change (FC) (HT-29 [26]): 2.14
- fold change (FC) (HT-29 [27]): -2.3
- fold change (FC) (MCF7 [28]): 2.07
- fold change (FC) (HT-29 [29]): -2.19
- fold change (FC) (HT-29 [30]): -2.53
- fold change (FC) (HT-29 [31]): -2.07
- fold change (FC) (HT-29 [32]): 2.58
- fold change (FC) (HT-29 [33]): -2.13
- fold change (FC) (HT-29 [34]): 2.44
- fold change (FC) (MCF7 [35]): 2.05
- fold change (FC) (HT-29 [36]): -2.04
- fold change (FC) (HT-29 [37]): 2.91
- fold change (FC) (MCF7 [38]): 4.07
